Most compounds without a hit are left out; they make up all but 4.9% or so of the library.
APP 5'UTR act – activates APP 5'UTR luciferase reporter; SH-SY5Y APP 5'UTR luciferase reporter, luminescence; zero percent = DMSO vehicle wells; activation, % at 2 µM; hit rate 1% among 190,000; AID 1276;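 active = activation above a set limit, based on mean plus 3 SD of controls, cut at about 140% in these data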
STAT1 inh – STAT1 signaling inhibition. hit rate 0.35% among 200,000. inhibition, % at 5.5 µM. NIH 3T3 STAT1-luciferase reporter, IFN-gamma, luminescence;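 active = inhibition above a set limit, the mean inhibition across all tested compounds plus 3 SD, cut at about 34% in these data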;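 note: 0% = IFN-gamma with DMSO and 100% = IFN-gamma with 300 µM nifuroxazide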
NF-kB expr up – NF-kB expression increase, human neuronal cells | NF-kB reporter expression; stronger effect = higher value | fold change at 12.5 µM | hit rate 1.6% among 190,000 | AID 1239; in the data active = fold change above about 3.3
STAT3 blocker – inhibitors of IL-6 induced STAT3 signaling | hit rate 0.89% among 190,000 | inhibition, % at 5.5 µM | U3A cells, IL-6 STAT3-luciferase reporter, luminescence; host cell line lacks STAT1 | AID 862;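 active = inhibition above the mean inhibition across all screened compounds plus 3 SD, cut at about 44% in these data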;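 note: 0% = DMSO only wells and 100% = 100 µM nifuroxazide control wells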
STAT3 act-1 – STAT3 signaling activation | U3A cells, IL-6 STAT3-luciferase reporter, luminescence; 100% = signal with IL-6 EC80 alone | activation (% of control), % at 5.6 µM | hit rate 0.91% among 190,000 | AID 871;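 active = activation above the screen-wide mean of compound activation plus 3 SD, cut at about 130% in these data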;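 note: 0% = background luminescence of wells with medium and substrate only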
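System – human U3A cells carrying STAT3-luciferase construct · Probe or stimulus – Interleukin-6, 33 ng/mL · Schedule – compound 1 h, then IL-6 6 h at 37 °C · Signal – luminescence from STAT3-driven luciferase reporter · Evaluation – percent of IL-6-only median luminescence · Benchmarks – IL-6-only high control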
STAT1 act-1 – STAT1 signaling activation; NIH 3T3 STAT1-luciferase reporter, IFN-gamma, luminescence; 100% = IFN-gamma alone, no compound; activation (% of control), % at 5.5 µM; hit rate 2.6% among 200,000; AID 932;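 active = activation above the screen-wide mean activation plus 3 SD, cut at about 130% in these data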;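 note: raw ratio to IFN-gamma control signal so 100% means no change and 0% no light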
STAT3 act-2 – confirmation of STAT3 signaling activators | shares compounds with STAT3 act-1 | U3A STAT3-luciferase reporter, IL-6 potentiation, luminescence; U3A cells lack STAT1; 100 means same as IL-6 alone | potentiation (% of control), % at 5.7 µM | hit rate 64% among 1,200 | AID 1267;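 active = percent activation of the STAT3 luciferase reporter above a set limit taken from the earlier primary screen, cut at about 130% in these data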;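 note: 0% = background signal of medium plus substrate and 100% = median of IL-6 with DMSO wells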
NFkB act 2 – NF-kappaB activation in STAT3 activator counter-screen; shares compounds with STAT3 act-1; activation (% of control), % at 5.7 µM; hit rate 11% among 1,200; human cells, NF-kappaB reporter activation; in the data active = activation above about 120%;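 note: reporter induced by TNF-alpha stimulation; 100% = median of stimulated DMSO wells and 0% = no signal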
STAT1 act-2 – STAT1 activation in STAT3 activator counter-screen. AID 1318. NIH 3T3 STAT1-luciferase reporter, IFN-gamma, luminescence. hit rate 13% among 1,200. activation (% of control), % at 5.7 µM. shares compounds with STAT3 act-1;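 active = activation above the solvent-only control well mean plus 3 SD, set per screening run, cut at about 120% in these data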;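 note: 100% = IFN-gamma with DMSO median signal so 100% means no change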
* marks the source's active call; other numbers are inactive results.

Screening O=C(O)C1Cc2[nH]cnc2C(c2ccccc2O)N1 (stereo not drawn) returned APP 5'UTR act 13, STAT1 inh 7, NF-kB expr up 0.9, STAT3 blocker -48, STAT3 act-1 143*, STAT1 act-1 94, STAT3 act-2 172*, NFkB act 2 103 and STAT1 act-2 115.
`Cc1cccc(Nc2ncnc3ccccc23)c1` gave APP 5'UTR act 21, STAT1 inh -9, NF-kB expr up 1.5, STAT3 blocker 22, STAT3 act-1 84 and STAT1 act-1 108.
For O=C(CS(=O)c1ccc(C(F)(F)F)cc1[N+](=O)[O-])Oc1ccccc1 (stereo not drawn) the results were APP 5'UTR act 3, STAT1 inh 26, NF-kB expr up 1.3, STAT3 blocker -51, STAT3 act-1 147*, STAT1 act-1 77, STAT3 act-2 129, NFkB act 2 101 and STAT1 act-2 72.
O=C(CNc1ccc2ccccc2c1)N/N=C/C=C/c1cccc([N+](=O)[O-])c1 was read as APP 5'UTR act 9, STAT1 inh -1, NF-kB expr up 0.89, STAT3 blocker -14, STAT3 act-1 107 and STAT1 act-1 101.
Screening CCn1cc(C(=O)N2CCc3ccccc32)c(=O)c2cc(S(=O)(=O)N3CCOCC3)ccc21 returned APP 5'UTR act 12, STAT1 inh -7, NF-kB expr up 0.88, STAT3 blocker -42, STAT3 act-1 146*, STAT1 act-1 106, STAT3 act-2 128, NFkB act 2 105 and STAT1 act-2 99.
For COc1ccccc1OCCCN1C(=O)C(=O)c2cccc(C)c21 the results were APP 5'UTR act -14, STAT1 inh 7, NF-kB expr up 1.3, STAT3 blocker -41, STAT3 act-1 138*, STAT1 act-1 92, STAT3 act-2 132, NFkB act 2 104 and STAT1 act-2 97.
Screening O=C(NCCC(=O)N1CCN(c2ncccn2)CC1)c1ccccc1 returned APP 5'UTR act 0, STAT1 inh -12, NF-kB expr up 1, STAT3 blocker -42, STAT3 act-1 139*, STAT1 act-1 111, STAT3 act-2 102, NFkB act 2 105 and STAT1 act-2 99.
O=C(NCc1ccc(-c2nc3ccccc3s2)cc1)c1cc2ccccc2o1 was read as APP 5'UTR act 31, STAT1 inh -3, NF-kB expr up 1.2, STAT3 blocker 27, STAT3 act-1 74 and STAT1 act-1 103.
Screening O=C(Nc1cnc2ccccn2c1=O)c1ccc(F)cc1 returned APP 5'UTR act 51, STAT1 inh -27, NF-kB expr up 2, STAT3 blocker 1, STAT3 act-1 99 and STAT1 act-1 125.
For CCN1CCN(C(=O)c2ccc(N3CC4CC(C3)c3cccc(=O)n3C4)c([N+](=O)[O-])c2)CC1 (stereo not drawn) the results were APP 5'UTR act -1, STAT1 inh -4, NF-kB expr up 1.1, STAT3 blocker -2, STAT3 act-1 109 and STAT1 act-1 103.
Screening CC(=O)Nc1ccc(NC(=O)/C=C/c2ccc3c(c2)OCO3)cc1 returned APP 5'UTR act 32, STAT1 inh -11, NF-kB expr up 1.3, STAT3 blocker 1, STAT3 act-1 104 and STAT1 act-1 108.
For Cc1ccc(C2NC(=O)c3c(sc(C)c3C)N2)c(O)c1 (stereo not drawn) the results were APP 5'UTR act 0, STAT1 inh -1, NF-kB expr up 1.8, STAT3 blocker -59, STAT3 act-1 158*, STAT1 act-1 101, STAT3 act-2 159*, NFkB act 2 106 and STAT1 act-2 98.
Screening COc1ccc(-n2cnc3ccccc32)cc1 returned APP 5'UTR act 22, STAT1 inh -9, NF-kB expr up 1.1, STAT3 blocker -15, STAT3 act-1 118 and STAT1 act-1 108.
O=C1c2cccnc2C(=O)N1C1CCCCC1 was read as APP 5'UTR act 4, STAT1 inh 11, NF-kB expr up 1, STAT3 blocker -2, STAT3 act-1 105 and STAT1 act-1 90.
COc1ccc(-n2c(-c3ccc(Br)cc3)c[n+]3c2CCC3)cc1 was read as APP 5'UTR act -7, STAT1 inh 21, NF-kB expr up 0.9, STAT3 blocker 22, STAT3 act-1 83 and STAT1 act-1 79.
Screening COc1ccc(C(=O)Nc2sc(C)c(C)c2CN2CC(C)OC(C)C2)cc1 (stereo not drawn) returned APP 5'UTR act 11, STAT1 inh -22, NF-kB expr up 1.5, STAT3 blocker -4, STAT3 act-1 105 and STAT1 act-1 120.
`O=C(O)C1=C(OCc2ccccc2)C(=O)NCC1` gave APP 5'UTR act 27, STAT1 inh -4, NF-kB expr up 1, STAT3 blocker 1, STAT3 act-1 103 and STAT1 act-1 103.
`CCOC(=O)CN1C=C(c2ccc3ccccc3n2)C(C[N+](=O)[O-])c2ccccc21` (stereo not drawn) gave APP 5'UTR act 59, STAT1 inh 0, NF-kB expr up 2.5, STAT3 blocker -59, STAT3 act-1 157*, STAT1 act-1 100, STAT3 act-2 136*, NFkB act 2 108 and STAT1 act-2 104.
For COc1ccc(S(=O)(=O)N2Cc3ccccc3CC2C(=O)Nc2nccs2)cc1 (stereo not drawn) the results were APP 5'UTR act 180*, STAT1 inh -23, NF-kB expr up 1.6, STAT3 blocker -46, STAT3 act-1 140*, STAT1 act-1 121, STAT3 act-2 110, NFkB act 2 112 and STAT1 act-2 120.
Screening CCOc1ccc(CN2CCN(Cc3cc4ccccc4[nH]3)CC2CCO)cc1 (stereo not drawn) returned APP 5'UTR act -5, STAT1 inh 14, NF-kB expr up 0.98, STAT3 blocker -42, STAT3 act-1 143*, STAT1 act-1 86, STAT3 act-2 191*, NFkB act 2 113 and STAT1 act-2 109.
O=C(Nc1ccccc1)Nc1cccc(Cl)c1 was read as APP 5'UTR act 41, STAT1 inh -9, NF-kB expr up 1.7, STAT3 blocker -2, STAT3 act-1 101 and STAT1 act-1 107.
`COc1ccccc1/C=C(/C(=O)OCC(=O)Nc1cc(C)ccc1C)c1ccccc1` gave APP 5'UTR act 0, STAT1 inh -1, NF-kB expr up 1.1, STAT3 blocker -7, STAT3 act-1 109 and STAT1 act-1 101.
Screening CC(=O)Nc1ccc2nc(NC(=O)COc3ccccc3C)sc2c1 returned APP 5'UTR act 16, STAT1 inh -13, NF-kB expr up 0.73, STAT3 blocker 10, STAT3 act-1 101 and STAT1 act-1 111.
